Measurements as given in ChEMBL document CHEMBL1126013, “Synthesis and evaluation of some water-soluble prodrugs and derivatives of taxol with antitumor activity” (J Med Chem, 1992).

Legend:
[1] = Solubility in water; type: physicochemical; details: read-out: S
B16 [2] = test: Concentration required to inhibit the proliferation of B16 melanoma cells was determined; type: functional, cell-based; details: Mus musculus
B16 [3] = test: Percentage change in cell number of B16 melanoma cells treated with 10e-5 M dose; type: functional, Mus musculus
How it was run: (§1)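 B16 melanoma cells exposed to 10⁻⁵ or 10⁻⁶ M compound for 8 h, then rinsed three times with fresh medium. Cells then grown in drug-free medium for 48 h and counted. Result given as percent change relative to the cell number at time zero. Controls are the average of three experiments.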

B16 [4] = test: Percentage change in cell number of B16 melanoma cells treated with 10e-6 M dose; type: functional, Mus musculus; how it was run: as §1
B16 [5] = test: Relative effect on B16 melanoma cell proliferation was determined [IC50 (taxol)/IC50 (derivative)]; type: functional, Mus musculus
Bos taurus = species on record: Bos taurus; test: Relative effect on microtubular assembly (Tubulin polymerized by derivative/tubulin polymerized by taxol); type: functional
How it was run: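 Bovine brain tubulin, purified from microtubule-associated proteins by phosphocellulose chromatography, used at 10 μM. Turbidity followed at 350 nm. Polymer pelleted at 200000g, 37 °C, 4 min, depolymerized on ice, and protein measured by Bradford.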

Mus musculus [6] = test: Initial average tumor weight was measured in mice induced with human mammary carcinoma at a dose of 4.13 mg/Kg; type: functional
How it was run: (§2)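 MX-1 human mammary carcinoma xenograft implanted under the renal capsule in mice. Study run at the National Cancer Institute following NIH Publication No. 84-2635. Tumor weights recorded at the start and at the end. Survivors counted after 11 days. %T/C = (Δ tumor weight treated/Δ tumor weight control) × 100 where the tumor grows, and (Δ tumor weight treated/initial control tumor weight) × 100 where it regresses.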

Mus musculus [7] = test: Initial average tumor weight was measured in mice induced with human mammary carcinoma at a dose of 8.25 mg/Kg; type: functional; how it was run: as §2
Mus musculus [8] = test: Initial average tumor weight was measured in mice induced with human mammary carcinoma at a dose of 16.5 mg/Kg; type: functional; how it was run: as §2
Mus musculus [9] = test: Number of survivors after 11 days at a dose of 16.5 mg/Kg tested in 4 mice; type: functional
How it was run: (§3)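 MX-1 human mammary carcinoma xenograft implanted under the renal capsule of mice. The study was run at the National Cancer Institute following the procedures of NIH Publication No. 84-2635. Average tumor weight was recorded at the start and end of treatment, and survivors were counted after 11 days. Dosed groups were compared with an untreated control group.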

Mus musculus [10] = test: Number of survivors after 11 days at a dose of 33 mg/Kg tested in 5 mice; type: functional; how it was run: as §3
Mus musculus [11] = test: Tumor growth or regression measured as Percent treated by control at a dose of 8.25 mg/Kg to mice with MX-1 xenograft; type: functional
How it was run: (§4)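 Subrenal capsule human mammary carcinoma (MX-1) xenograft in mice, run at the National Cancer Institute by NIH Publication No. 84-2635 procedures. Initial and final average tumor weights recorded, with survivors counted after 11 days. %T/C is (Δ tumor weight treated/Δ tumor weight controls)×100 for growing tumors. For regressing tumors it is (Δ tumor weight treated/initial control tumor weight)×100.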

Mus musculus [12] = test: Tumor growth or regression measured as Percent treated by control at a dose of 33 mg/Kg to mice with MX-1 xenograft; CR refers to complete remission or when the tumor is no longer detectable; type: functional, organism-based; how it was run: as §2
Mus musculus [13] = test: Tumor growth or regression measured as Percent treated by control at a dose of 4.13 mg/Kg to mice with MX-1 xenograft; type: functional; how it was run: as §4
Mus musculus [14] = test: Number of survivors after 11 days at a dose of 4.13 mg/Kg tested in 5 mice; type: functional; how it was run: as §3
Mus musculus [15] = test: Tumor growth or regression measured as Percent treated by control at a dose of 16.5 mg/Kg to mice with MX-1 xenograft; type: functional; how it was run: as §2
Mus musculus [16] = test: Number of survivors after 11 days at a dose of 8.25 mg/Kg tested in 4 mice; type: functional; how it was run: as §3
Mus musculus [17] = test: Final average tumor weight was measured in mice induced with human mammary carcinoma at a dose of 4.13 mg/Kg; type: functional; how it was run: as §2
Mus musculus [18] = test: Final average tumor weight was measured in mice induced with human mammary carcinoma at a dose of 16.5 mg/Kg; type: functional; how it was run: as §2
Mus musculus [19] = test: Final average tumor weight was measured in mice induced with human mammary carcinoma at a dose of 8.25 mg/Kg; type: functional; how it was run: as §2
Mus musculus [20] = test: Antitumor activity of taxoland the derivative against mammary carcinoma xenograft in mice; type: functional; how it was run: as §2
Mus musculus [21] = test: final average tumor weight was measured in mice induced with human mammary carcinoma at a dose of 33 mg/Kg; type: functional; how it was run: as §4
Mus musculus [22] = test: Initial average tumor weight was measured in mice induced with human mammary carcinoma at a dose of 33 mg/Kg; type: functional; how it was run: as §2
Mus musculus [23] = test: Initial average tumor weight was measured in mice induced with human mammary carcinoma at a dose of 30 mg/kg; type: functional; how it was run: as §2
Mus musculus [24] = test: Initial average tumor weight was measured in mice induced with human mammary carcinoma at a dose of 5.9 mg/Kg; type: functional; how it was run: as §2
Mus musculus [25] = test: Initial average tumor weight was measured in mice induced with human mammary carcinoma at a dose of 8.9 mg/Kg; type: functional; how it was run: as §2
Mus musculus [26] = test: Initial average tumor weight was measured in mice induced with human mammary carcinoma at a dose of 20 mg/Kg; type: functional; how it was run: as §2
Mus musculus [27] = test: Initial average tumor weight was measured in mice induced with human mammary carcinoma at a dose of 13 mg/Kg; type: functional; how it was run: as §2
Mus musculus [28] = test: Number of survivors after 11 days at a dose of 13 mg/Kg tested in 6 mice; type: functional; how it was run: as §3
Mus musculus [29] = test: Number of survivors after 11 days at a dose of 20 mg/Kg tested in 6 mice; type: functional; how it was run: as §3
Mus musculus [30] = test: Number of survivors after 11 days at a dose of 30 mg/kg tested in 6 mice; type: functional; how it was run: as §3
Mus musculus [31] = test: Tumor growth or regression measured as Percent treated by control at a dose of 8.9 mg/kg to mice with MX-1 xenograft; type: functional; how it was run: as §4
Mus musculus [32] = test: Tumor growth or regression measured as Percent treated by control at a dose of 20 mg/Kg to mice with MX-1 xenograft; CR refers to complete remission or when the tumor is no longer detectable; type: functional, organism-based; how it was run: as §2
Mus musculus [33] = test: Tumor growth or regression measured as Percent treated by control at a dose of 30 mg/Kg to mice with MX-1 xenograft; Tox refers to toxicity or when < 65% of the animals survive the test; type: functional, organism-based; how it was run: as §2
Mus musculus [34] = test: Tumor growth or regression measured as Percent treated by control at a dose of 5.9 mg/Kg to mice with MX-1 xenograft; type: functional; how it was run: as §4
Mus musculus [35] = test: Tumor growth or regression measured as Percent treated by control at a dose of 13 mg/Kg to mice with MX-1 xenograft; CR refers to complete remission or when the tumor is no longer detectable; type: functional, organism-based; how it was run: as §2
Mus musculus [36] = test: Number of survivors after 11 days at a dose of 5.9 mg/Kg tested in 6 mice; type: functional; how it was run: as §3
Mus musculus [37] = test: Number of survivors after 11 days at a dose of 8.9 mg/Kg tested in 6 mice; type: functional; how it was run: as §3
Mus musculus [38] = test: Final average tumor weight was measured in mice induced with human mammary carcinoma at a dose of 20 mg/Kg; type: functional; how it was run: as §2
Mus musculus [39] = test: Final average tumor weight was measured in mice induced with human mammary carcinoma at a dose of 30 mg/kg; type: functional; how it was run: as §2
Mus musculus [40] = test: Final average tumor weight was measured in mice induced with human mammary carcinoma at a dose of 5.9 mg/Kg; type: functional; how it was run: as §2
Mus musculus [41] = test: Final average tumor weight was measured in mice induced with human mammary carcinoma at a dose of 8.9 mg/Kg; type: functional; how it was run: as §2
Mus musculus [42] = test: final average tumor weight was measured in mice induced with human mammary carcinoma at a dose of 13 mg/Kg; type: functional; how it was run: as §4

CC(=O)O[C@H]1C(=O)[C@]2(C)[C@@H](OC(=O)CN(C)C)C[C@H]3OC[C@@]3(OC(C)=O)[C@H]2[C@H](OC(=O)c2ccccc2)[C@]2(O)C[C@H](OC(=O)[C@H](O)[C@@H](NC(=O)c3ccccc3)c3ccccc3)C(C)=C1C2(C)C.CS(=O)(=O)O
solubility [1]: > 1.87 mM
IC50 (B16 [2]): 44 nM
Change in cell number (B16 [3]): -60%
Change in cell number (B16 [4]): 222%
Relative effect (B16 [5]): 0.43
Relative effect (Bos taurus): 0.77
Initial average tumor weight (Mus musculus [6]): 0.74 mg
Initial average tumor weight (Mus musculus [7]): 0.81 mg
Initial average tumor weight (Mus musculus [8]): 0.59 mg
No. of survivors (Mus musculus [9]): 3
No. of survivors (Mus musculus [10]): 4
T/C (Mus musculus [11]): 23%
T/C (Mus musculus [12]): Complete remission
T/C (Mus musculus [13]): 34%
No. of survivors (Mus musculus [14]): 4
T/C (Mus musculus [15]): -93%
No. of survivors (Mus musculus [16]): 4
Final average tumor weight (Mus musculus [17]): 5.66 mg
Final average tumor weight (Mus musculus [18]): 0.04 mg
Final average tumor weight (Mus musculus [19]): 4.19 mg
Relative antitumor activity (Mus musculus [20]): 3
Final average tumor weight (Mus musculus [21]): 0 mg
Initial average tumor weight (Mus musculus [22]): 0.74 mg

CC(=O)O[C@H]1C(=O)[C@@]2(C)[C@H]([C@H](OC(=O)c3ccccc3)[C@]3(O)C[C@H](OC(=O)[C@H](OC(=O)CN(C)C)[C@@H](NC(=O)c4ccccc4)c4ccccc4)C(C)=C1C3(C)C)[C@]1(OC(C)=O)CO[C@@H]1C[C@@H]2O.CS(=O)(=O)O
solubility [1]: 4.83 mM
IC50 (B16 [2]): 21 nM
Change in cell number (B16 [3]): 84%
Change in cell number (B16 [4]): 261%
Relative effect (B16 [5]): 0.9
Relative effect (Bos taurus): 0.25
Initial average tumor weight (Mus musculus [23]): 0.68 mg
Initial average tumor weight (Mus musculus [24]): 0.61 mg
Initial average tumor weight (Mus musculus [25]): 0.77 mg
Initial average tumor weight (Mus musculus [26]): 0.56 mg
Initial average tumor weight (Mus musculus [27]): 0.64 mg
No. of survivors (Mus musculus [28]): 4
No. of survivors (Mus musculus [29]): 4
No. of survivors (Mus musculus [30]): 1
T/C (Mus musculus [31]): -53%
T/C (Mus musculus [32]): Complete remission
T/C (Mus musculus [33]): Toxic
T/C (Mus musculus [34]): -78%
T/C (Mus musculus [35]): Complete remission
No. of survivors (Mus musculus [36]): 6
No. of survivors (Mus musculus [37]): 5
Final average tumor weight (Mus musculus [38]): 0 mg
Final average tumor weight (Mus musculus [39]): 0 mg
Final average tumor weight (Mus musculus [40]): 0.13 mg
Relative antitumor activity (Mus musculus [20]): 2
Final average tumor weight (Mus musculus [41]): 0.36 mg
Final average tumor weight (Mus musculus [42]): 0 mg
